Data on one molecule can be found in ChEMBL document CHEMBL3997800, “Discovery of Multitarget Agents Active as Broad-Spectrum Antivirals and Correctors of Cystic Fibrosis Transmembrane Conductance Regulator for Associated Pulmonary Diseases” (J Med Chem, 2017).

Active and inactive are the calls of the source. The calls are words filed in the database; no cut-off is given here.

What is called EC50 is the concentration that produces a half-maximal response. As usually defined, the CC50 is the concentration at which the toxic effect on the cells reaches its halfway point.

For data set [1], the target named is Glycogen synthase kinase-3 beta (Homo sapiens) (UniProt P49841). The data set can be described thus: Inhibition of full-length recombinant human N-terminal GST-tagged GSK3beta expressed in baculovirus infected sf9 cells assessed as residual activity at 100 uM using YRRAAVPPSPSLSRHSSPHQ(pS)EDEEE as substrate by ADP-Glo bioluminescence assay relative to control relative to control. Summed up:
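Kinase run per the manufacturer's instructions with 10–50 ng enzyme in 10 μL at 30 °C for 10 min. NP-40 or BSA was added for some kinases. Compound was tested at 100 μM, with activity given as % residual. Values are the mean of two independent replicates.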

Data set [2] deals with Enterovirus A71. In words: Antiviral activity against Enterovirus 71 infected in RD cells assessed as reduction in virus-induced cytopathic effect incubated for 2 to 3 days. The data set is classed as functional, cell-based. The following applies: Enterovirus A, RD; read-out: EC50. The method, boiled down:
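RD cells seeded at 20 000/well in MEM with 2% FCS and infected with EV71. Three 8-step 1:5 dilution series from 100 μM. Incubated 2-3 days until maximal CPE, then scored for CPE reduction. EC50 is the median of three dose-response curves.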

For data set [3], the target named is Tyrosine-protein kinase ABL1 (Homo sapiens) (UniProt P00519). The data set can be described thus: Inhibition of full length ABL (unknown origin) assessed as residual activity at 100 uM by ADP-Glo bioluminescence assay relative to control relative to control. Summed up:
(§1)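 Kinase reactions followed manufacturer's instructions with 10-50 ng enzyme, in 10 µL for 10 min at 30 °C; NP-40 or BSA added for some kinases. Compound at 100 µM. Residual activity is the mean of two independent replicates.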

A short description of data set [4]: Cytotoxicity against human RD cells after 2 to 3 days by MTS method. In kind it is cell-based. The method, boiled down: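 Uninfected RD cells, 20 000/well in 2% FCS medium, run in parallel with the antiviral assay. Three 8-step 1:5 dilution series from 100 μM, 2-3 days. Read-out by 5% MTS, 1.5 h at 37 °C, absorbance 498 nm, as % of untreated controls. CC50 is the 50% metabolic activity point, median of 3 curves.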

Data set [5] addresses Proto-oncogene tyrosine-protein kinase Src (Homo sapiens) (UniProt P12931). The data set can be described thus: Inhibition of full-length recombinant human N-terminal GST-tagged SRC expressed in Escherichia coli assessed as residual activity at 100 uM using KVEKIGEGTYGVVYK-amide as substrate by ADP-Glo bioluminescence assay relative to control relative to control. Summed up: as §1

Data set [6] addresses CDK9/Cyclin K (Homo sapiens) (UniProt P50750+O75909). The data set can be described thus: Inhibition of full-length recombinant human N-terminal GST-tagged CDK9/cyclin K expressed in baculovirus infected sf9 cells assessed as residual activity at 100 uM using KTFCGTPEYLAPEVRREPRILSEEEQEMFRDFDYIADWC as substrate by ADP-Glo bioluminescence assay relative to control relative to control. Summed up: as §1
(In general: In ADP-Glo the light output rises with the ADP produced.)

Data set [7] concerns the target Focal adhesion kinase 1 (Homo sapiens) (UniProt Q05397). The data set can be described thus: Inhibition of […] recombinant human FAK (393 to 698 residues) expressed in baculovirus infected sf9 cells assessed as residual activity at 100 uM using poly(Glu,Tyr)4:1 as substrate by ADP-Glo bioluminescence assay relative to control relative to control. Summed up:
as §1

The subject of data set [8] is Cystic fibrosis transmembrane conductance regulator (Homo sapiens), P13569 [F508del]. In words: Potentiator activity at CFTR F508 deletion mutant (unknown origin) expressed in HEK293 cells assessed as increase in aninon permeability at 10 uM […] by YFP probe based imaging method. In kind it is cell-based.
Data set [9] is described as follows: Inhibition of full length recombinant His6-tagged PI4K3alpha (unknown origin) expressed in Sf9 insect cells assessed as residual activity at 100 uM using PI : PS as substrate in presence of [gamma-33P]-ATP by scintillation counting method relative to control. The settings on record: Homo sapiens.
In another data set the test system is Echovirus E11. The data set can be described thus: Antiviral activity against Echovirus 11 after 2 to 3 days. The settings on record: Enterovirus B. The data set is classed as functional.
Data set [10] in a line: Cytotoxicity against human RD cells assessed as change in cell morphology by microscopic method. The data set is classed as cell-based. Summed up:
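Uninfected, compound-treated RD cells were inspected by microscope. CC50 was taken from microscopically detectable alteration of cell morphology.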

For data set [11], the system named is Enterovirus A71. The data set can be described thus: Antiviral activity against Enterovirus 71 TW/1956/05 clinical isolates incubated for 2 to 3 days. The following applies: Enterovirus A. In kind it is functional.
Data set [12] deals with CDK6/cyclin D1 (Homo sapiens) (UniProt P24385+Q00534). The data set can be described thus: Inhibition of CDK6/cyclin D1 (unknown origin) assessed as residual activity at 100 uM by ADP-Glo bioluminescence assay relative to control relative to control. The data set is classed as protein-complex assay. Summed up: as §1
Data set [13] concerns Enterovirus A71. The data set can be described thus: Antiviral activity against Enterovirus 71 11316 clinical isolates incubated for 2 to 3 days. In kind it is functional. The following applies: Enterovirus A.
The subject of data set [14] is Enterovirus A71. The data set can be described thus: Antiviral activity against Enterovirus 71 TW/2429/04 clinical isolates incubated for 2 to 3 days. In kind it is functional. The following applies: Enterovirus A.
Data set [15] has as its target CDK9/cyclin T1 (Homo sapiens) (UniProt O60563+P50750). The data set can be described thus: Inhibition of CDK9/cyclin T1 (unknown origin) assessed as residual activity at 100 uM by ADP-Glo bioluminescence assay relative to control relative to control. The data set is classed as protein-complex assay. Summed up:
as §1

The target of data set [16] is PI3-kinase p110-alpha/p85-alpha (Homo sapiens) (UniProt P27986+P42336). In words: Inhibition of full length recombinant human N-terminal His6-tagged PI3Kalpha (1 to 1068 residues)/full length human N-terminal myc-tagged P85alpha (1 to 724 residues) expressed in Sf9 insect cells assessed as residual activity at 100 uM using PI : PS as substrate in presence of [gamma-33P]-ATP by scintillation counting method relative to control.

For data set [17], the target named is Dual specificity tyrosine-phosphorylation-regulated kinase 1A (Homo sapiens) (UniProt Q13627). In words: Inhibition of human DYRK1A assessed as residual activity at 100 uM by ADP-Glo bioluminescence assay relative to control relative to control. The method, boiled down:
as §1

In data set [18] the target is CDK2/Cyclin A2 (Homo sapiens) (UniProt P24941+P20248). In words: Inhibition of full-length recombinant human N-terminal GST-tagged CDK2/cyclin A2 expressed in baculovirus infected sf9 cells assessed as residual activity at 100 uM using histone H1 as substrate by ADP-Glo bioluminescence assay relative to control relative to control. The method, boiled down:
as §1

Another data set has as its system rhinovirus B14. The data set can be described thus: Antiviral activity against Rhinovirus 14 after 2 to 3 days by cell based MTS assay. In kind it is functional. The following applies: Rhinovirus B; read-out: EC50. (Tetrazolium assays rely on reduction of a dye to a coloured formazan, in cell work by metabolically active cells.)
Data set [19] has as its system Enterovirus A71. In words: Antiviral activity against Enterovirus 71 TW/96016/08 clinical isolates incubated for 2 to 3 days. In kind it is functional. The settings on record: Enterovirus A.
For data set [20], the target named is Receptor-type tyrosine-protein kinase FLT3 (Homo sapiens) (UniProt P36888). In words: Inhibition of recombinant human N-terminal GST-tagged FLT3 (571 to 993 residues) expressed in baculovirus infected sf9 cells assessed as residual activity using myelin basic protein as substrate at 100 uM by ADP-Glo bioluminescence assay relative to control relative to control. Summed up: as §1
Sequence of Receptor-type tyrosine-protein kinase FLT3 (Homo sapiens) (P36888 whole entry, the tested form may be a part): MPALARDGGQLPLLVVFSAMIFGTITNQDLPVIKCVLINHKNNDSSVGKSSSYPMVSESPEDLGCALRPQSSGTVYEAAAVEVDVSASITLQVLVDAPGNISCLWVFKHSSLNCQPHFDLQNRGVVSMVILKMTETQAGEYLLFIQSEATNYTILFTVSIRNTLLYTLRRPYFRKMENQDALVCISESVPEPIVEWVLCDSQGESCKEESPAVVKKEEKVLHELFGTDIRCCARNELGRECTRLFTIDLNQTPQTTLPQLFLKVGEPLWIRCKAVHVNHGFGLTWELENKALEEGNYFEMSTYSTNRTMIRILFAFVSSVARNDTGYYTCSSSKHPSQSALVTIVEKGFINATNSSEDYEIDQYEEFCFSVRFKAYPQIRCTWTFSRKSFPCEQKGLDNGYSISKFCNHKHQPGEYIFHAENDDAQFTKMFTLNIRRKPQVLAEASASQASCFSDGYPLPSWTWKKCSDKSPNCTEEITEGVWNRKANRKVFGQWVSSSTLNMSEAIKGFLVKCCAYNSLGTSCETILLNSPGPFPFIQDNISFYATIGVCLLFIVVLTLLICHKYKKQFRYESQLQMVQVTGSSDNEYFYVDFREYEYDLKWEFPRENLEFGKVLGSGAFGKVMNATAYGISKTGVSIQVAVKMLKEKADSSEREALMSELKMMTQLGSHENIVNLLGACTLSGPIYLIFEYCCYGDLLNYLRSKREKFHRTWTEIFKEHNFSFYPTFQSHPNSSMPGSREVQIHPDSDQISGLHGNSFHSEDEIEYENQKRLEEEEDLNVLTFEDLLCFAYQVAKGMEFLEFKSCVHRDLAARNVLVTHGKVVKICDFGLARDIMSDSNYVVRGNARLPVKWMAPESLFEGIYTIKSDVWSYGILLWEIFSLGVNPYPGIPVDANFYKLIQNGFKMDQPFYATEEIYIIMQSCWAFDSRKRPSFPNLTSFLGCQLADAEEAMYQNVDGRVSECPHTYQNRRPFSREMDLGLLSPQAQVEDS

Data set [21] has as its target Tyrosine-protein kinase HCK (Homo sapiens) (UniProt P08631). The data set can be described thus: Inhibition of full-length recombinant human HCK assessed as residual activity at 100 uM using poly(Glu,Tyr)4:1 as substrate by ADP-Glo bioluminescence assay relative to control relative to control. Summed up:
as §1

Sequence of Glycogen synthase kinase-3 beta (Homo sapiens) (P49841 whole entry, looked up): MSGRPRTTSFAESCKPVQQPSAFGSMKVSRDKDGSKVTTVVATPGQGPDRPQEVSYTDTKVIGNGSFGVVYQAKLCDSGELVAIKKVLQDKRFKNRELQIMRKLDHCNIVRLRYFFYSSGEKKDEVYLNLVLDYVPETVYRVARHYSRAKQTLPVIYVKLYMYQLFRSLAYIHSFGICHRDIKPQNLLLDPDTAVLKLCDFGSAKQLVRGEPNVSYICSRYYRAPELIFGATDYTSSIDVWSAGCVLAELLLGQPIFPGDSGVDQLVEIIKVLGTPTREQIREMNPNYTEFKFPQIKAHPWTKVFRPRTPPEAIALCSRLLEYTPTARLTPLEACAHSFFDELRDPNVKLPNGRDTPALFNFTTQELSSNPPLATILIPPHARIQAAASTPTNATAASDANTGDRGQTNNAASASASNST
Sequence of Tyrosine-protein kinase HCK (Homo sapiens) (P08631 2-526 limits assumed): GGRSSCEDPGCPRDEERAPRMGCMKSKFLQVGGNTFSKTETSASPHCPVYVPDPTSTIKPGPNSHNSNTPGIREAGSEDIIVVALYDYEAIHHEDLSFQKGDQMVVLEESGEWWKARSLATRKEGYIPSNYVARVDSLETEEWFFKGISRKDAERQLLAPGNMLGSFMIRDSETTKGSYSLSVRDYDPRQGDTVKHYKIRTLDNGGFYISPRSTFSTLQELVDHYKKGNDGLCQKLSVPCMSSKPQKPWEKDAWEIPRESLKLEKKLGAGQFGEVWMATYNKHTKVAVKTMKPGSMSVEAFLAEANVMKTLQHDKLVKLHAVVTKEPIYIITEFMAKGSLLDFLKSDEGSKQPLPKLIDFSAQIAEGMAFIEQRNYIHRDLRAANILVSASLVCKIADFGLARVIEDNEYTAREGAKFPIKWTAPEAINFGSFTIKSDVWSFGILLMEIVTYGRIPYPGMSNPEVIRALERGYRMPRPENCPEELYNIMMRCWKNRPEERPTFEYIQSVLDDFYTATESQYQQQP
Sequence of Tyrosine-protein kinase ABL1 (Homo sapiens) (P00519 whole entry): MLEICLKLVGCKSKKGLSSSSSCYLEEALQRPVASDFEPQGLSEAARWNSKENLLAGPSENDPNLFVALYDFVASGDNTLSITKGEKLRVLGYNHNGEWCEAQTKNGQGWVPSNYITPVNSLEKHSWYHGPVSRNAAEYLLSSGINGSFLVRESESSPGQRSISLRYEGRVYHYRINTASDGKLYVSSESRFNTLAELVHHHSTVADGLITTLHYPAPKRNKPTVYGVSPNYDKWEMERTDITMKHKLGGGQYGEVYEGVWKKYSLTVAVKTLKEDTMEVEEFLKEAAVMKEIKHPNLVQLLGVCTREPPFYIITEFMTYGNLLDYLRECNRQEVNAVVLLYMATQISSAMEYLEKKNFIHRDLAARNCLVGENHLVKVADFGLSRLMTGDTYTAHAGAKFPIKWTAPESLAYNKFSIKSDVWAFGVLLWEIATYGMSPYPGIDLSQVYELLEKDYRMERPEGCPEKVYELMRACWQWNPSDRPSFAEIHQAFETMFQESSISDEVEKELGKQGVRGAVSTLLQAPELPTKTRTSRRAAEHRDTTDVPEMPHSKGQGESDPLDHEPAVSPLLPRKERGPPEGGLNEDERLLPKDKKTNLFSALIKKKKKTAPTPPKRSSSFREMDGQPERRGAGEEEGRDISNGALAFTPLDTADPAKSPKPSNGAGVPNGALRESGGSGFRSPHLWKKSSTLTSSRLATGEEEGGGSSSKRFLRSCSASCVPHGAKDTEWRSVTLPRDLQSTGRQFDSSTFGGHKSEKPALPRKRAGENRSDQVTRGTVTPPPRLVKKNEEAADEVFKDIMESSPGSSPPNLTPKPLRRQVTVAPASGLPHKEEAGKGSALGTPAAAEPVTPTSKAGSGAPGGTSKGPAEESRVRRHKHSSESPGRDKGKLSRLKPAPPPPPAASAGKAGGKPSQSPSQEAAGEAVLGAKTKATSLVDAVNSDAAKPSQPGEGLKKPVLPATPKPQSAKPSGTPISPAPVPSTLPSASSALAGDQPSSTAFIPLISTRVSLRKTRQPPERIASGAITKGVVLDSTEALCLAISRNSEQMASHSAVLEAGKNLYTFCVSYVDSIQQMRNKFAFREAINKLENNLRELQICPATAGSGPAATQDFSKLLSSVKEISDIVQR
Sequence of Focal adhesion kinase 1 (Homo sapiens) (Q05397 2-1052 limits assumed): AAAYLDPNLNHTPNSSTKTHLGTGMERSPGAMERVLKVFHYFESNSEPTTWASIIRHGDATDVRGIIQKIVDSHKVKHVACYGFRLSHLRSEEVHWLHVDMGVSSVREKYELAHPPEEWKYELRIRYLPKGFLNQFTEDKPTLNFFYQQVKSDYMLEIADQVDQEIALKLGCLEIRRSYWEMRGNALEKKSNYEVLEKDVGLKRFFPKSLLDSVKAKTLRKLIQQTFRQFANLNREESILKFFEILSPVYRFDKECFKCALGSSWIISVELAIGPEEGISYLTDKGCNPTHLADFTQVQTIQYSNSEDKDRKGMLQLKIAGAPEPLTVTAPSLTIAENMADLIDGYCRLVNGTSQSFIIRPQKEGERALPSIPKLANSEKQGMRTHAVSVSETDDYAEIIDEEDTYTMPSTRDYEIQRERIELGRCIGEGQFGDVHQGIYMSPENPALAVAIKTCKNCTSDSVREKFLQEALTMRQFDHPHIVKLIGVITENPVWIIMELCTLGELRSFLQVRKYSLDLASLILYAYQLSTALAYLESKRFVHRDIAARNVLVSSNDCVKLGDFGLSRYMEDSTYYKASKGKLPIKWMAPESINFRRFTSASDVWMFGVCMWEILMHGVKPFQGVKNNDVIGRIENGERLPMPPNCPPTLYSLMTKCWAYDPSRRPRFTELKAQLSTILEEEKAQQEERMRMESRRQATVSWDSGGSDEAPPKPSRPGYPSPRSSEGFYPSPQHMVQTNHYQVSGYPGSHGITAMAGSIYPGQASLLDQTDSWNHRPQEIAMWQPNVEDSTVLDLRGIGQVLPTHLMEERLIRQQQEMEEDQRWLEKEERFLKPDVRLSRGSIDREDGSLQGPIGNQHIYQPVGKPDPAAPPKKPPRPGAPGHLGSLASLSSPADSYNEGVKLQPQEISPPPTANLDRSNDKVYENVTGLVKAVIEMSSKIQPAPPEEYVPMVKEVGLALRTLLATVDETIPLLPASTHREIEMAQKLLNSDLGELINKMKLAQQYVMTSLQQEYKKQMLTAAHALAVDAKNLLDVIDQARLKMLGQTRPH
Sequence of Proto-oncogene tyrosine-protein kinase Src (Homo sapiens) (P12931 2-536 limits assumed): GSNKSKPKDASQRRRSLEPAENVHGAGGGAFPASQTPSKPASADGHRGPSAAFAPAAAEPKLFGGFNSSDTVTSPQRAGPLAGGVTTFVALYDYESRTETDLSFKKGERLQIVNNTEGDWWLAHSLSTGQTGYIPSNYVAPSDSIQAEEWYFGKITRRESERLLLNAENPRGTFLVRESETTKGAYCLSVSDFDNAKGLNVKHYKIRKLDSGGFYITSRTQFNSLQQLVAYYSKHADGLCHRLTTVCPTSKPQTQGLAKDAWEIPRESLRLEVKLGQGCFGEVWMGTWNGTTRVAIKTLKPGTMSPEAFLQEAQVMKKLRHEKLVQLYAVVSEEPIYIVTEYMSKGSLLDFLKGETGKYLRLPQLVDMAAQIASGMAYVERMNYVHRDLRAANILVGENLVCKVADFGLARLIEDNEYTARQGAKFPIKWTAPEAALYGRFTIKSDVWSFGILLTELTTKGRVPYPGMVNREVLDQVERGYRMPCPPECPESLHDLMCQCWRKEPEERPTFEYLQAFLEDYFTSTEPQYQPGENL

`CC(=O)c1cccc(Nc2nc(-c3sc(NC(=O)OC(C)(C)C)nc3C)cs2)c1`: the Activity in data set [1] is 79%; in data set [3], 53%; in data set [5], 32%; in data set [6] it was 49%; in data set [7] it was 82%; in [9], 69%. The Activity in [12] turned out to be 25%; in [15], 57%; in data set [16], 64%; in [17], 88%; in data set [18], 62%; in data set [20] it was 59%. In addition, the Activity in [21] was 100%. Moreover, the EC50 was 1420 nM in the data set on Enterovirus A71 [2]; 2930 nM with Echovirus E11; less than 1390 nM in the data set with Enterovirus A71 [11]; less than 1390 nM in the data set with Enterovirus A71 [13]; 1170 nM with Enterovirus A71 [14]; more than 232000 nM in the data set on rhinovirus B14. Moreover, the EC50 in the data set with Enterovirus A71 [19] stood at 21000 nM. Also, the figures for the CC50 in [4] and in [10] were 42300 nM and 101000 nM, respectively. Further, the outcome in data set [8] was inactive.
